Converted amounts (≈) assume the structure as drawn.
Legend:
[1] = tested on: Candida albicans; assay: Antifungal activity against Candida albicans MY1055 assessed as fungal growth inhibition measured after 24 hrs by liquid microdilution method; assay type: functional
Outline: (§1)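 Broth microdilution per CLSI protocols in RPMI medium. Read-out is the MIC, the lowest concentration completely inhibiting fungal growth. Run without serum and with added serum.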

[2] = Dose normalized AUC in po dosed mouse; assay type: ADME, organism-based; settings: in vivo
[3] = tested on: Aspergillus fumigatus; assay: Antifungal activity against Aspergillus fumigatus MF5668 assessed inhibition of fungal growth by measuring morphological changes measured after 24 hrs by microscopy; assay type: functional; settings: read-out: MEC
Outline: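 Microdilution per CLSI protocols in RPMI medium. Read-out is the minimum effective concentration (MEC). Run without serum and with 50% human serum.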

[4] = Inhibition of beta-1,3-glucan synthase in Candida albicans MY1055 microsomal membrane assessed as inhibition of TCA-insoluble material formation using UDP-[3H]-glucose as substrate incubated for 2 hrs in presence of GTP by radioactivity-based assay; assay type: microsomes, Microsome
Outline: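 GS IC50 measured using Candida albicans MY1055 microsomal membrane fragments as the enzyme source.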

[5] = tested on: Candida albicans; assay: Antifungal activity against Candida albicans MY1055 infected in DBA/2 mouse model of disseminated candidiasis assessed as reduction in fungal burden in kidney by measuring log change in colony forming units at 12.5 mg/kg, po bid for 7 days by TOKA; assay type: functional; settings: time 7 day
Outline: (§2)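 Murine disseminated candidiasis model (TOKA) in mice challenged with C. albicans MY1055 at 2.44 x 10^4 CFU/mouse. Dosed PO, or IP where stated. Kidneys collected aseptically 7 days after challenge and CFUs/g counted. Change in log CFU/g is relative to sham-treated controls; significance by two-tailed t test. Clearance is the percentage of kidneys below the detection limit.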

[6] = tested on: Candida albicans; assay: Antifungal activity against Candida albicans MY1055 assessed as fungal growth inhibition measured after 24 hrs in presence of 50% mouse serum by liquid microdilution method; assay type: functional; outline: as §1
[7] = tested on: Candida albicans; assay: Antifungal activity against Candida albicans MY1055 infected in DBA/2 mouse model of disseminated candidiasis assessed as reduction in fungal burden in kidney by measuring log change in colony forming units at 6.25 mg/kg, po bid for 7 days by TOKA; assay type: functional; settings: time 7 day; outline: as §2
[8] = tested on: Candida albicans; assay: Antifungal activity against Candida albicans MY1055 infected in DBA/2 mouse model of disseminated candidiasis assessed as reduction in fungal burden in kidney by measuring log change in colony forming units at 25 mg/kg, po bid for 7 days by TOKA; assay type: functional; settings: time 7 day; outline: as §2

MIC [1] [µg/mL] | AUC/dose [2] [µM·kg·h/mg] | IC50 [4] [µg/mL] | MIC [6] [µg/mL] | SMILES | minimal effective concentration [3] [µg/mL] | Activity [5] [deltalog10CFU] | Activity [7] [deltalog10CFU] | Activity [8] [deltalog10CFU]
0.03 (≈ 0.0403 µM) | 0.62 | 0.002 | 1 | CN[C@@](C)(CO[C@H]1[C@H](n2ncnc2-c2ccncc2)C[C@@]23COC[C@]1(C)[C@@H]2CC[C@H]1C3=CC[C@@]2(C)[C@H](C(=O)O)[C@@](C)([C@H](C)C(C)C)CC[C@]12C)C(C)(C)C | 0.008 | -3.2 | -1.7 | -4.2
< 0.03 |  | 0.005 | 2 | CC(C)[C@@H](C)[C@@]1(C)CC[C@]2(C)[C@H]3CC[C@@H]4[C@@]5(COC[C@@]4(C)[C@@H](OC[C@](C)(N)C(C)C)[C@H](n4ncnc4-c4cccnn4)C5)C3=CC[C@@]2(C)[C@@H]1C(=O)O | < 0.03 |  |  | 
0.25 (≈ 0.336 µM) |  | 0.011 | 32 | COc1cccc(-c2ncnn2[C@@H]2C[C@@]34COC[C@](C)([C@@H]3CC[C@H]3C4=CC[C@@]4(C)[C@H](C(=O)O)[C@@](C)([C@H](C)C(C)C)CC[C@]34C)[C@H]2OC[C@](C)(N)C(C)C)c1 | < 0.03 |  |  | 
0.25 (≈ 0.333 µM) |  | 0.006 | 4 | CC(C)[C@@H](C)[C@@]1(C)CC[C@]2(C)[C@H]3CC[C@@H]4[C@@]5(COC[C@@]4(C)[C@@H](OC[C@](C)(N)c4ccccc4)[C@H](n4ncnc4-c4ccncc4)C5)C3=CC[C@@]2(C)[C@@H]1C(=O)O | 0.125 | -1.5 | -0.5 | -2.6
0.25 (≈ 0.391 µM) |  | 0.007 | 4 | CC(C)[C@@H](C)[C@@]1(C)CC[C@]2(C)[C@H]3CC[C@@H]4[C@@]5(COC[C@@]4(C)[C@@H](OC[C@](C)(N)C(C)C)[C@H](n4cncn4)C5)C3=CC[C@@]2(C)[C@@H]1C(=O)O | < 0.03 |  |  | 
0.125 (≈ 0.184 µM) |  | 0.006 | 16 | CC(C)[C@@H](C)[C@@]1(C)CC[C@]2(C)[C@H]3CC[C@@H]4[C@@]5(COC[C@@]4(C)[C@@H](OC[C@](C)(N)C(C)C)[C@H](n4ncnc4C4CC4)C5)C3=CC[C@@]2(C)[C@@H]1C(=O)O | 0.008 |  |  | 
0.25 (≈ 0.349 µM) |  | 0.007 | 2 | CC(C)[C@@H](C)[C@@]1(C)CC[C@]2(C)[C@H]3CC[C@@H]4[C@@]5(COC[C@@]4(C)[C@@H](OC[C@H](N)C(C)(C)C)[C@H](n4ncnc4-c4ccncc4)C5)C3=CC[C@@]2(C)[C@@H]1C(=O)O | < 0.03 | -2.4 | -1 | -2.6
0.25 (≈ 0.341 µM) |  | 0.011 | 8 | CC(C)[C@@H](C)[C@@]1(C)CC[C@]2(C)[C@H]3CC[C@@H]4[C@@]5(COC[C@@]4(C)[C@@H](OC[C@](C)(N)C(C)C)[C@H](n4ncnc4-c4ccc(F)cc4)C5)C3=CC[C@@]2(C)[C@@H]1C(=O)O | < 0.03 |  |  | 
0.25 (≈ 0.341 µM) |  | 0.011 | 8 | CC(C)[C@@H](C)[C@@]1(C)CC[C@]2(C)[C@H]3CC[C@@H]4[C@@]5(COC[C@@]4(C)[C@@H](OC[C@](C)(N)C(C)C)[C@H](n4ncnc4-c4cccc(F)c4)C5)C3=CC[C@@]2(C)[C@@H]1C(=O)O | < 0.03 |  |  | 
0.25 (≈ 0.349 µM) |  | 0.004 | 8 | CC(C)[C@@H](C)[C@@]1(C)CC[C@]2(C)[C@H]3CC[C@@H]4[C@@]5(COC[C@@]4(C)[C@@H](OC[C@](C)(N)C(C)C)[C@H](n4ncnc4-c4ncccn4)C5)C3=CC[C@@]2(C)[C@@H]1C(=O)O | < 0.03 |  |  | 
0.25 (≈ 0.335 µM) |  | 0.008 | 4 | COc1cc(-c2ncnn2[C@@H]2C[C@@]34COC[C@](C)([C@@H]3CC[C@H]3C4=CC[C@@]4(C)[C@H](C(=O)O)[C@@](C)([C@H](C)C(C)C)CC[C@]34C)[C@H]2OC[C@](C)(N)C(C)C)ccn1 | < 0.03 |  |  | 
0.06 (≈ 0.0838 µM) |  | 0.001 | 1 | CCC(N)(CC)CO[C@H]1[C@H](n2ncnc2-c2ccncc2)C[C@@]23COC[C@]1(C)[C@@H]2CC[C@H]1C3=CC[C@@]2(C)[C@H](C(=O)O)[C@@](C)([C@H](C)C(C)C)CC[C@]12C | < 0.03 | -2.3 | -1.3 | -3.3
0.5 (≈ 0.697 µM) |  | 0.004 | 4 | CC(C)[C@@H](C)[C@@]1(C)CC[C@]2(C)[C@H]3CC[C@@H]4[C@@]5(COC[C@@]4(C)[C@@H](OC[C@](C)(N)C(C)C)[C@H](n4ncnc4-c4cnccn4)C5)C3=CC[C@@]2(C)[C@@H]1C(=O)O | < 0.03 |  |  | 
0.5 (≈ 0.671 µM) |  | 0.015 | 8 | COc1ccc(-c2ncnn2[C@@H]2C[C@@]34COC[C@](C)([C@@H]3CC[C@H]3C4=CC[C@@]4(C)[C@H](C(=O)O)[C@@](C)([C@H](C)C(C)C)CC[C@]34C)[C@H]2OC[C@](C)(N)C(C)C)cc1 | < 0.03 |  |  | 
0.25 (≈ 0.375 µM) |  | 0.01 | 8 | CCc1ncnn1[C@@H]1C[C@@]23COC[C@](C)([C@@H]2CC[C@H]2C3=CC[C@@]3(C)[C@H](C(=O)O)[C@@](C)([C@H](C)C(C)C)CC[C@]23C)[C@H]1OC[C@](C)(N)C(C)C | < 0.03 |  |  | 
0.25 (≈ 0.342 µM) |  | 0.003 | 16 | CN[C@@](C)(CO[C@H]1[C@H](n2ncnc2-c2ccccn2)C[C@@]23COC[C@]1(C)[C@@H]2CC[C@H]1C3=CC[C@@]2(C)[C@H](C(=O)O)[C@@](C)([C@H](C)C(C)C)CC[C@]12C)C(C)C | < 0.03 |  |  | 
8 (≈ 11.7 µM) |  | 0.003 | 16 | CCCc1ncnn1[C@@H]1C[C@@]23COC[C@](C)([C@@H]2CC[C@H]2C3=CC[C@@]3(C)[C@H](C(=O)O)[C@@](C)([C@H](C)C(C)C)CC[C@]23C)[C@H]1OC[C@](C)(N)C(C)C | < 0.03 |  |  | 
0.5 (≈ 0.682 µM) |  |  | 8 | CC(C)[C@@H](C)[C@@]1(C)CC[C@]2(C)[C@H]3CC[C@@H]4[C@@]5(COC[C@@]4(C)[C@@H](OC[C@](C)(N)C(C)C)[C@H](n4ncnc4-c4ccccc4F)C5)C3=CC[C@@]2(C)[C@@H]1C(=O)O | < 0.03 |  |  | 
0.25 (≈ 0.383 µM) |  | 0.005 | 4 | Cc1ncnn1[C@@H]1C[C@@]23COC[C@](C)([C@@H]2CC[C@H]2C3=CC[C@@]3(C)[C@H](C(=O)O)[C@@](C)([C@H](C)C(C)C)CC[C@]23C)[C@H]1OC[C@](C)(N)C(C)C | 0.03 |  |  | 

Source: ChEMBL document CHEMBL4680287, “Ibrexafungerp: An orally active β-1,3-glucan synthesis inhibitor” (Bioorg Med Chem Lett, 2021)
